Source: PubChem (several laboratories)
PG9 binder: binds the HIV-1 gp120 antibody PG9; TR-FRET gp120-PG9 antibody binding; inhibition, % at 6.7 µM; hit rate 0.43% among 360,000; in the data active = inhibition above about 8.5%
NR1D1 modulator: modulators of human Rev-erb alpha DNA binding | Rev-erbα–FITC-DNA binding, fluorescence polarization, 90 min | hit rate 0.79% among 370,000 | AID 1259318 | activity, % at 10 µM;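 active = activity above about 14%, limit read from the data; passing the limit was not always enough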
NR2E3 ag-1: agonists of human nuclear receptor NR2E3 | Q9Y5X4 | GST-NR2E3/biotin-RetCOR TR-FRET, 1536-well | inhibition of corepressor binding, % at 4.78 µM | hit rate 0.12% among 320,000 | AID 2300;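 active = percent inhibition above the cutoff of mean plus 3 SD of all tested compounds, set per screening campaign, cut at about 20% in these data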
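system = GST-tagged NR2E3 plus biotinylated RetCOR corepressor | input = 1.35 nM GST-NR2E3 | also added = 7 nM biotin-RetCOR | schedule = 5 h incubation at 4 °C | measured by = TR-FRET with europium anti-GST and streptavidin-D2, 340 nm excitation | read-out = percent loss of FRET ratio relative to control wells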
NR2E3 ag-2: human photoreceptor-specific nuclear receptor agonism; Q9Y5X4; CHO-S Gal4-NCOR/VP16-NR2E3 two-hybrid, luciferase; inhibition of corepressor binding, % at 3.98 µM; hit rate 0.35% among 360,000; AID 602229;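 active = inhibition above the mean of all tested compounds plus 3 SD, cut at about 70% in these data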;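 also: higher means lower luciferase signal from less NR2E3 corepressor binding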
GalR3 antagonist: antagonists of human GalR3; AID 651719; HEK293 GalR3-CNG cAMP membrane potential fluorescence; galR3 body fused to GalR1 C-terminus; hit rate 0.44% among 360,000; inhibition, % at 3 µM; O60755;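 active = inhibition above the screen-wide average plus 3 SD, cut at about 13% in these data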;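 also: forskolin and galanin both at EC90 stimulate the cells; cAMP rise reported by CNG channel membrane potential dye signal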
Target sequence (O60755 1-299 limits assumed): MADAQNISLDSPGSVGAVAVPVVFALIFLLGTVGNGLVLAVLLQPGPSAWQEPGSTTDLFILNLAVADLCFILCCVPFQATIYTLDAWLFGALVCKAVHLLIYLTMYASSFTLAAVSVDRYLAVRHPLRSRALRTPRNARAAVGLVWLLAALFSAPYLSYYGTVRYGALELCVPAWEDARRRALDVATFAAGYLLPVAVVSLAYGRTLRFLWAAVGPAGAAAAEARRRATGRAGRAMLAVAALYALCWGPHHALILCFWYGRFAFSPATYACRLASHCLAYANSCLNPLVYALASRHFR
GalR3 antag conf: confirmation of human galanin receptor 3 antagonists; hit rate 59% among 1,600; inhibition, % at 3 µM; HEK293 GalR3 CNG cAMP biosensor, membrane potential fluorescence; galR3 fused to GalR1 carboxy tail; challenged with forskolin and galanin at EC90; shares compounds with GalR3 antagonist;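 active = inhibition above the primary screen's cutoff, the mean inhibition of all screened compounds plus 3 SD, cut at about 13% in these data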
CNG parental: acts as nonspecific agonist in parental HEK-CNG cells. activation, % at 3 µM. HEK293-CNG parental cells, cAMP membrane potential fluorescence; normalised: DMSO wells 0%, forskolin wells 100%. hit rate 10% among 1,600. shares compounds with GalR3 antagonist; in the data active = activation above about 1.3%
A number is an active result. Only some compounds are listed: those with a hit (about 1.8% of all), similar ones and a draw of the others.

How did Clc1ccc([C@H]2CC3CCC2N3)cn1 (some centres undefined) do in these assays?
PG9 binder: inactive; NR1D1 modulator: inactive; GalR3 antagonist: inactive

What do the screens show for `COc1cccc(-n2c(O)c(C=NCc3ccc4c(c3)OCO4)c(=O)[nH]c2=O)c1`?
PG9 binder: inactive; NR1D1 modulator: inactive; NR2E3 ag-1: inactive; NR2E3 ag-2: inactive; GalR3 antagonist: inactive

How did COC(=O)C(O)(c1ccc(NC(=S)NC(=O)c2ccc(Cl)cc2Cl)c(C)c1)C(F)(F)F (centres undefined) do in these assays?
PG9 binder: inactive; NR1D1 modulator: inactive; NR2E3 ag-1: inactive; NR2E3 ag-2: inactive; GalR3 antagonist: inactive

How did COc1cc(C(=O)N/N=C/C23CC[C@@H](O)CC2(O)CC[C@@H]2[C@@H]3CCC3(C)C(C4=CC(=O)OC4)CCC23O)ccc1O (some centres undefined) do in these assays?
PG9 binder: inactive; NR1D1 modulator: inactive; NR2E3 ag-1: inactive; NR2E3 ag-2: inactive; GalR3 antagonist: inactive

What do the screens show for `CCOC(=O)C(O)(c1ccc(NC(=S)NC(=O)c2ccc(Cl)cc2Cl)c(C)c1)C(F)(F)F` (centres undefined)?
PG9 binder: inactive; NR1D1 modulator: inactive; NR2E3 ag-1: inactive; NR2E3 ag-2: inactive; GalR3 antagonist: 45; GalR3 antag conf: 50; CNG parental: inactive

What do the screens show for `Cc1ccc(/C=C2\C(=O)NC(=O)N(CC3CCCO3)C2=O)s1` (centres undefined)?
PG9 binder: inactive; NR1D1 modulator: inactive; NR2E3 ag-1: inactive; NR2E3 ag-2: inactive; GalR3 antagonist: 16; GalR3 antag conf: inactive; CNG parental: inactive

Results for CC(=O)OC1CC[C@]2(C#N)[C@H]3CC[C@]4(C)[C@H](C5C=CC(=O)O5)CCC4(O)C3CCC2(O)C1 (some centres undefined) ?
PG9 binder: inactive; NR1D1 modulator: inactive; NR2E3 ag-1: inactive; NR2E3 ag-2: inactive; GalR3 antagonist: 26; GalR3 antag conf: 22; CNG parental: 1.8

How did CCCCNCC(O)c1ccc(O)cc1 (centres undefined) do in these assays?
NR1D1 modulator: inactive

Results for N#Cc1ccc(NC(=S)N2Cc3ccc(Br)cc3-n3nncc3C2)cc1 ?
PG9 binder: inactive; NR1D1 modulator: inactive; GalR3 antagonist: inactive

How did NC(=O)c1cc([N+](=O)[O-])cc([N+](=O)[O-])c1 do in these assays?
PG9 binder: inactive; NR1D1 modulator: inactive; NR2E3 ag-2: inactive; GalR3 antagonist: inactive

Results for CC12CC[C@H]3[C@@H](CCC4(O)C[C@H](O)CCC34/C=N/NC(=O)c3ccccc3F)C1(O)CCC2C1=CC(=O)OC1 (some centres undefined) ?
PG9 binder: inactive; NR1D1 modulator: inactive; NR2E3 ag-1: inactive; NR2E3 ag-2: inactive; GalR3 antagonist: 37; GalR3 antag conf: 23; CNG parental: inactive

What do the screens show for `COc1ccc(-n2c(O)c(C=NCc3ccc4c(c3)OCO4)c(=O)[nH]c2=O)cc1`?
PG9 binder: inactive; NR1D1 modulator: inactive; NR2E3 ag-1: inactive; NR2E3 ag-2: inactive; GalR3 antagonist: 14; GalR3 antag conf: inactive; CNG parental: inactive

Results for CN(C)c1ccc(C(=O)N/N=C/C23CC[C@@H](O)CC2(O)CC[C@@H]2[C@@H]3CCC3(C)C(C4=CC(=O)OC4)CCC23O)cc1 (some centres undefined) ?
PG9 binder: inactive; NR1D1 modulator: inactive; NR2E3 ag-1: inactive; NR2E3 ag-2: inactive; GalR3 antagonist: 42; GalR3 antag conf: 38; CNG parental: 1.4

What do the screens show for `CC12CC[C@H]3[C@@H](CCC4(O)C[C@H](O)CCC34/C=N/NC(=O)c3ccccc3O)C1(O)CCC2C1=CC(=O)OC1` (some centres undefined)?
PG9 binder: inactive; NR1D1 modulator: inactive; NR2E3 ag-1: inactive; NR2E3 ag-2: inactive; GalR3 antagonist: 30; GalR3 antag conf: 25; CNG parental: inactive

Results for CC(C)(C)c1cc([N+](=O)[O-])cc(C(C)(C)C)c1O ?
PG9 binder: inactive; NR1D1 modulator: inactive; NR2E3 ag-1: inactive; GalR3 antagonist: 90; GalR3 antag conf: 102; CNG parental: inactive

How did CCC(NC(=O)OCc1ccccc1)P(=O)(Oc1ccccc1)Oc1ccccc1 (centres undefined) do in these assays?
NR1D1 modulator: inactive

Results for CC12CC[C@H]3[C@@H](CCC4(O)C[C@H](O)CCC34/C=N/NC(=O)c3ccc(O)cc3)C1(O)CCC2C1=CC(=O)OC1 (some centres undefined) ?
PG9 binder: inactive; NR1D1 modulator: inactive; NR2E3 ag-1: inactive; NR2E3 ag-2: inactive; GalR3 antagonist: inactive

How did Oc1ccc(C2=CCNCC2)cc1O do in these assays?
PG9 binder: inactive; NR1D1 modulator: inactive; NR2E3 ag-1: inactive; NR2E3 ag-2: inactive; GalR3 antagonist: 73; GalR3 antag conf: 87; CNG parental: inactive

Results for O=C(NCCN1CCC2(CC1)C(=O)NCN2c1ccccc1)c1ccccc1C(F)(F)F ?
PG9 binder: inactive; NR1D1 modulator: inactive; GalR3 antagonist: inactive

How did CCNCC(O)c1cccc(O)c1 (centres undefined) do in these assays?
PG9 binder: inactive; NR1D1 modulator: inactive; NR2E3 ag-1: inactive; NR2E3 ag-2: inactive; GalR3 antagonist: 54; GalR3 antag conf: 68; CNG parental: inactive

How did Nc1cc(Cl)c2nonc2c1[N+](=O)[O-] do in these assays?
PG9 binder: inactive; NR1D1 modulator: inactive; NR2E3 ag-1: inactive; NR2E3 ag-2: inactive; GalR3 antagonist: 35; GalR3 antag conf: 20; CNG parental: inactive

Results for CC(=O)OCC[N+](C)(C)C ?
PG9 binder: inactive; NR1D1 modulator: inactive; NR2E3 ag-1: inactive; NR2E3 ag-2: inactive; GalR3 antagonist: 44; GalR3 antag conf: 70; CNG parental: inactive

Results for O=C(NN=Cc1ccc(N(CCCl)CCCl)cc1)c1cc(=O)[nH]c(=O)[nH]1 ?
PG9 binder: inactive; NR1D1 modulator: inactive; NR2E3 ag-2: inactive; GalR3 antagonist: inactive

How did NC(Cc1ccccc1)[P+](=O)O (centres undefined) do in these assays?
NR1D1 modulator: inactive

How did O=C(Cc1cc(=O)oc2cc(O)ccc12)NN=Cc1ccc(N(CCCl)CCCl)cc1 do in these assays?
PG9 binder: inactive; NR1D1 modulator: inactive; NR2E3 ag-2: inactive; GalR3 antagonist: 16; GalR3 antag conf: 31; CNG parental: inactive

How did C[N+](C)(C)CCOC(=O)CBr do in these assays?
PG9 binder: inactive; NR1D1 modulator: inactive; NR2E3 ag-1: inactive; NR2E3 ag-2: inactive; GalR3 antagonist: inactive
